Screening data (PubChem)
NR2E3 ag-1: activates human NR2E3 receptor; AID 602229; Q9Y5X4; inhibition of corepressor binding, % at 3.98 µM; 360,000 tested, 0.35% active; CHO-S Gal4-NCOR/VP16-NR2E3 two-hybrid, luciferase;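 active = inhibition above the mean of all tested compounds plus 3 SD, cut at about 70% in these data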;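 note: 0% = DMSO with NR2E3 transfected cells and 100% = cells lacking NR2E3 construct; higher means lower luciferase signal from less NR2E3 corepressor binding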
Target sequence (Q9Y5X4 whole entry, looked up, the tested form may be a part): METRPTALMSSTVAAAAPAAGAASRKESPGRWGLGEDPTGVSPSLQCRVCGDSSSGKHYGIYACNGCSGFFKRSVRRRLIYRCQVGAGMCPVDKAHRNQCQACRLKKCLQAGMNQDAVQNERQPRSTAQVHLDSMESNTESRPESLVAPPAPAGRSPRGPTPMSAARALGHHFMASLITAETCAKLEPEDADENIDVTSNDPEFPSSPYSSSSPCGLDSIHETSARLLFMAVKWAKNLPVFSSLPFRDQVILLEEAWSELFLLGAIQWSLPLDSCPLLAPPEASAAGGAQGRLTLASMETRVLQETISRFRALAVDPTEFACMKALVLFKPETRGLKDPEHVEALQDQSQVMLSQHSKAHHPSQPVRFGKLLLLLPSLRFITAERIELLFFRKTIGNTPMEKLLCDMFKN
MPTP inh: blocks calcium-induced mitochondrial swelling; isolated mouse mitochondria, Ca2+ swelling absorbance, 30 min; inhibition, % at 10 µM; 360,000 tested, 1.4% active;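 active = inhibition of 50% or more, scaled per plate between neutral and stimulator controls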;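 note: 0% = DMSO wells given calcium and 100% = 1 mM EGTA wells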
Jurkat NFkB inh: lowers PMA/ionomycin-induced NF-kB signal in Jurkat cells. PMA/ionomycin-induced NF-kB luciferase reporter, luminescence. inhibition, % at 4 µM. 330,000 tested, 0.53% active; in the data active = inhibition above about 50%
NR2E3 ag-2: agonists of human nuclear receptor NR2E3. Q9Y5X4. GST-NR2E3/biotin-RetCOR TR-FRET, 1536-well. inhibition of corepressor binding, % at 4.78 µM. 320,000 tested, 0.12% active. AID 2300;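 active = percent inhibition above the cutoff of mean plus 3 SD of all tested compounds, set per screening campaign, cut at about 20% in these data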;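 note: 0% = DMSO wells and 100% = biotin wells as full block of FRET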
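Material – GST-tagged NR2E3 plus biotinylated RetCOR corepressor · Quantity – NR2E3 fusion 1.35 nM · Times – 5 h incubation at 4 °C · Medium – pH 7.5 Tris-based buffer · Technique – TR-FRET, Eu(K)-anti-GST donor, streptavidin-D2 acceptor, ex 340, em 617/671 nm · Benchmarks – high control biotin, low control 0.6% DMSO · Format – 1536-well plates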
697 NFkB inh: inhibitors of the PMA/ionomycin-induced NF-kB reporter in 697 B cells. 697 B-cell NF-kB luciferase reporter, 16 h. inhibition, % at 4 µM. 330,000 tested, 0.33% active; in the data active = inhibition above about 35%
aDG glyco up: alpha-DG glycosylation activation; activation, % at 10 µM; 360,000 tested, 0.22% active; Pro5-aDG cells, alpha-DG glycosylation AlphaScreen (IIH6); 0% Pro5, 100% B10-LARGE cell signal; AID 624168;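 active = activation of at least 8% versus controls, or a plate z-score of at least 8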;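 note: Pro5 are CHO cells carrying HIG-tagged alpha-DG that lacks glycosylation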
MPTP counter: mitochondrial membrane potential, counter-screen; shares compounds with MPTP inh; isolated mitochondria, Rhodamine 123 fluorescence; inhibition, % at 10 µM; 5,000 tested, 78% active; AID 624504; in the data active = inhibition above about 22%;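 note: 0% = DMSO vehicle and 100% = positive control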
MPTP abs DR: dose response confirmation of mitochondrial permeability transition pore inhibitors. shares compounds with MPTP inh. isolated mitochondria swelling, absorbance. IC50, µM. 780 tested, 58% active; in the data active = IC50 below about 20 µM
MPTP counter DR: counter-screen for mitochondrial permeability transition pore inhibitors, dose response; IC50, µM; shares compounds with MPTP inh; 780 tested, 49% active; isolated mitochondria counterscreen, fluorescence read-out; in the data active = IC50 below about 80 µM
Starred values were filed as active, the others as inactive; i = inactive; · = not tested or not shown. In the library only some 2.4% were active in any assay of this set; here they are far more common.

SMILES	NR2E3 ag-1	MPTP inh	Jurkat NFkB inh	NR2E3 ag-2	697 NFkB inh	aDG glyco up	MPTP counter	others
C=CCNC(=O)Nc1ccc(F)c(Cl)c1	-33.0	7.8	10.8	2.0	16.8	0.0	·
O=C(/C=C/c1ccccc1)NC(NC(=S)Nc1ccc(Cl)cc1Cl)C(Cl)(Cl)Cl (stereo unspecified)	3.3	102.4*	0.5	-3.9	9.0	4.7	63.4*
Cc1cc(NC(=O)Nc2cccc(Cl)c2)n(-c2ccccn2)n1	-18.1	43.1	7.0	-0.1	6.4	0.3	·
Cc1cc2nc(-c3ccc(SCc4ccc(C#N)cc4)nc3)[nH]c2cc1C	-36.0	67.4*	-66.1	2.1	-66.3	1.7	66.0*
CCCC1C(=O)N(Cc2ccccc2)C(=O)CC1C (stereo unspecified)	-38.7	0.3	-5.1	2.6	1.0	0.1	·
O=C(c1ccccc1)C1CC=CCC1C(=O)c1ccccc1 (stereo unspecified)	16.7	-0.3	·	·	·	-0.2	·
c1coc(CNc2nc3nonc3nc2NCc2ccco2)c1	-27.2	96.0*	10.8	2.2	-1.5	0.0	94.8*
CCc1nnc(NS(=O)(=O)c2ccc(NC(=S)NC(=O)/C=C/c3ccc(F)cc3)cc2)s1	-7.1	53.0*	5.0	-1.7	-10.3	-0.1	39.8*
O=C(/C=C/c1cccc([N+](=O)[O-])c1)NCCSCc1cccc(Cl)c1	-4.2	63.3*	-7.9	0.2	2.3	-0.2	56.0*
CC1=NN(c2ccc(Cl)cc2)C(=O)C1C(c1ccccc1O)c1c(C)[nH]n(-c2ccc(Cl)cc2)c1=O (stereo unspecified)	7.8	88.4*	-1.0	13.2	-4.0	-0.2	24.4*
COc1ccc(OC)c(NC(=O)c2cc3c(Cl)nc4ccccc4c3s2)c1	1.3	2.3	-1.1	-1.0	30.7	-0.2	·
CC(=O)OCC1=C[C@@H]2OC(=O)C3=CO[C@@H](O[C@@H]4O[C@H](CO)[C@@H](O)[C@H](O)[C@H]4O)[C@H]1[C@@H]32	-27.7	-2.9	10.5	2.2	7.2	-0.3	·
Oc1ccccc1CNCCCN1CCOCC1	-6.9	4.3	4.1	0.1	-5.3	0.1	·
COC(=O)Nc1nnc(-c2ccncc2)s1	34.0	-4.3	-8.4	0.4	2.1	-0.1	·
O=C1c2cccc3cccc(c23)C(=O)N1CC1CCN(CC(O)COCc2ccc3c(c2)OCO3)CC1 (stereo unspecified)	-7.7	55.6*	15.3	4.0	-12.1	4.0	4.9	MPTP abs DR=9.6*;MPTP counter DR=26.4*
Cc1ccc(N2CC(NS(=O)(=O)c3cc(F)ccc3F)CC2=O)cc1C (stereo unspecified)	-15.6	-0.3	4.6	-0.2	-1.0	0.3	·
Cc1ccc(C(C)C)c(OCCNC(=O)c2ccccc2O)c1	-3.7	88.0*	0.2	-0.7	-47.0	0.3	83.2*
CC(=O)Nc1ccc(N(C(=O)CNC(=O)c2ccco2)C(C(=O)NCc2ccco2)c2ccccc2F)cc1 (stereo unspecified)	2.5	2.3	-7.1	0.4	-3.0	-0.4	·
CN1CCN(CCC(=O)N2c3ccccc3Sc3ccc(Cl)cc32)CC1	-13.1	-2.0	-5.5	-2.6	13.5	0.2	·
O=C(/C=C/c1ccc2c(c1)OCO2)Nc1nncs1	-41.4	2.1	-13.3	-0.4	8.7	0.2	·
O=C(Nc1cc(Sc2nc3ccccc3s2)cc([N+](=O)[O-])c1)c1ccccc1	-32.9	89.9*	11.6	4.2	2.9	0.6	72.8*
CCSC1=C(C#N)C2(CCCCC2)C(C#N)=C(N)N1	8.8	-0.2	-2.1	2.7	-8.1	0.2	·
COc1ccc(-c2cc3ccccc3n2CC(O)CNCCO)cc1 (stereo unspecified)	-3.4	53.8*	10.1	1.9	-2.9	0.5	-18.3	MPTP abs DR=10.2*;MPTP counter DR=>80
O=C(Nc1ccccc1)N1CCN(Cc2ccc(Cl)cc2)CC1	-7.3	1.2	0.4	0.9	-6.8	-0.1	·
Cc1oc(-c2cccc(Cl)c2)nc1CN(C)C1CCOC1 (stereo unspecified)	-16.4	0.6	-8.0	1.0	-12.2	-0.1	·
Cn1cnnc1SCC(=O)Nc1sc2c(c1C#N)CCCCC2	-4.5	-1.0	1.7	-5.0	-25.4	-0.4	·
